The assay deals with Mus musculus. Description: Antifibrotic activity in C57BL/6 mouse pulmonary fibrosis curative model assessed as reduction in bleomycin-induced collagen deposition at 10 mg/kg, po qd administered 10 days post challenge […] measured on day 25 by SIRCOL assay. The format is functional. The method, boiled down: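 Male C57BL/6 mice (9–10 weeks) under ketamine/xylazine given 0.0125 U bleomycin intratracheally in 40 µL saline. Daily oral dosing at 10 mL/kg in 3% DMSO then aqueous 0.5% CMC/0.25% Tween 20. Whole-lung collagen by Sircol dye binding (0.5 M acetic acid extraction overnight, 540 nm, rat-tail collagen standard), µg per lung.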

Molecules are shown by their SMILES.

A word on the inhibition in vivo: it is the change of the read-out against control, counted positive when it falls.

`Cl.O=c1c2c3n(c(=O)cc2[nH]n1-c1ccccc1Cl)CCCN(Cc1ccccc1)C3`: the inhibition in vivo at 10 mg/kg turned out to be 64%.

Values taken from ChEMBL document CHEMBL1926564, “Design, synthesis and biological activity of original pyrazolo-pyrido-diazepine, -pyrazine and -oxazine dione derivatives as novel dual Nox4/Nox1 inhibitors” (Bioorg Med Chem, 2011).
